Assays:
Assay type in all cases: functional
Rattus norvegicus [1] = species: Rattus norvegicus; experiment: Percent inhibition of [14C]acetate incorporation into CO2, after incubation with rat liver slices at 5x10E-4 M concentration
Summary of the method: (§1)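 Rat liver slices (250 mg) incubated in 4 mL Krebs-Ringer bicarbonate buffer, pH 7.4, with 4 mM [2-14C]acetate, with or without test compound; label recovered in CO2, long-chain fatty acids and cholesterol measured and inhibition calculated against untreated slices. Values are arithmetic means of three determinations.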

Rattus norvegicus [2] = species: Rattus norvegicus; experiment: Percent inhibition of [14C]acetate incorporation into long-chain fatty acids, after incubation with rat liver slices at 5x10E-4 M concentration; summary of the method: as §1
Rattus norvegicus [3] = species: Rattus norvegicus; experiment: Percent inhibition of [14C]acetate incorporation into cholesterol, after incubation with rat liver slices at 5x10E-4 M concentration; summary of the method: as §1
Rattus norvegicus [4] = species: Rattus norvegicus; experiment: Percent inhibition of [14C]acetate incorporation into long-chain fatty acids, after incubation with rat liver slices at 5x10E-3 M concentration; summary of the method: as §1
Rattus norvegicus [5] = species: Rattus norvegicus; experiment: Percent inhibition of [14C]acetate incorporation into cholesterol, after incubation with rat liver slices at 5x10E-3 M concentration; summary of the method: as §1
Rattus norvegicus [6] = species: Rattus norvegicus; experiment: Percent inhibition of [14C]acetate incorporation into CO2, after incubation with rat liver slices at 5x10E-3 M concentration; summary of the method: as §1

Compound	inhibition at 500 µM (Rattus norvegicus [1])	inhibition at 500 µM (Rattus norvegicus [2])	inhibition at 500 µM (Rattus norvegicus [3])	inhibition at 5000 µM (Rattus norvegicus [4])	inhibition at 5000 µM (Rattus norvegicus [5])	inhibition at 5000 µM (Rattus norvegicus [6])
CO[C@H]1CCCC[C@H]1C(C)(O)CC(=O)O (some centres undefined)	39%	57%	25%	–	–	–
CC1CC(=O)O[C@H]2CCCC[C@@H]12 (some centres undefined)	10%	10%	10%	62%	39%	24%
CC1(O)CC(=O)O[C@H]2CCCC[C@H]21 (some centres undefined)	10%	10%	10%	47%	22%	37%
CC(O)(CC(=O)O)[C@@H]1CCCC[C@@H]1O (some centres undefined)	10%	10%	10%	68%	50%	62%
CC(O)(CC(=O)O)C1CCCCC1 (centres undefined) [CYCLOBUTOIC ACID]	62%	72%	32%	–	–	–
